Measured values published in ChEMBL document CHEMBL1135766, “Synthesis of conformationally constrained analogues of linezolid: structure-activity relationship (SAR) studies on selected novel tricyclic oxazolidinones” (2002).
≈ marks a conversion by molar mass, not a printed value.

How the values were obtained:
Enterococcus faecalis [1] = assay: In vitro antibacterial activity against Enterococcus faecalis ATCC 29212 (E. f. 153) vancomycin sensitive; format: functional
How it was run: (§1)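 Broth microdilution per NCCLS guidelines in Mueller Hinton medium. Doubling dilutions 256–1 μg/mL; inoculum (1–5) × 10⁵ CFU/mL; plates incubated overnight at 35 °C in ambient air. MIC read as the lowest concentration giving complete growth inhibition. Linezolid and vancomycin served as controls.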

Enterococcus faecium = assay: In vitro antibacterial activity against Enterococcus faecium ATCC 12202 (E.fm 154) vancomycin resistant; format: functional, enterococcus fecium
How it was run: (§2)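 Broth microdilution MIC per NCCLS guidelines in Mueller Hinton medium. Doubling dilutions from 256 to 1 μg/mL, inoculum (1–5) × 10⁵ CFU/mL, incubated overnight in ambient air at 35 °C. MIC is the lowest concentration giving complete growth inhibition. Linezolid and vancomycin served as controls.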

Staphylococcus aureus [2] = assay: In vitro antibacterial activity against methicillin resistant Staphylococcus aureus ATCC 33591 (S. a. 019); format: functional; how it was run: as §2
Staphylococcus aureus [3] = assay: In vitro antibacterial activity against Staphylococcus aureus ATCC 29213 (S. a. 035); format: functional; how it was run: as §1
Enterococcus faecalis [4] = assay: In vitro antibacterial activity against Enterococcus faecalis ATCC 29212 (E. f. 034) vancomycin sensitive; format: functional; how it was run: as §2
Staphylococcus aureus [5] = assay: In vitro antibacterial activity against Staphylococcus aureus ATCC 49951 (S. a. 213); format: functional; how it was run: as §2
Enterococcus faecalis [6] = assay: In vitro antibacterial activity against Enterococcus faecalis NCTC 12201 (E. f. 153) vancomycin resistant; format: functional; how it was run: as §2
Mus musculus [7] = assay: In vivo antibacterial activity in a murine systemic infection model; format: functional
How it was run: (§3)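 Female Swiss Albino mice (22–25 g, n = 6) were infected intraperitoneally with 0.5 mL S. aureus ATCC 29213. The inoculum was grown 2–3 h at 35 °C in BHI broth and adjusted to 100 × LD50 in 5% hog gastric mucin. Compound was suspended in 0.25% carboxymethyl cellulose and given orally 1 and 6 h post-infection; controls received saline. Cumulative mortality was scored over 48 h, and ED50 was derived by linear regression.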

Mus musculus [8] = assay: In vivo antibacterial activity in a murine systemic infection model (95%confidence limits); format: functional; how it was run: as §3

| SMILES | MIC (Enterococcus faecalis [1]) | MIC (Enterococcus faecium) | MIC (Staphylococcus aureus [2]) | MIC (Staphylococcus aureus [3]) | MIC (Enterococcus faecalis [4]) | MIC (Staphylococcus aureus [5]) | MIC (Enterococcus faecalis [6]) | ED50 (Mus musculus [7]) | ED50 (Mus musculus [8]) |
| --- | --- | --- | --- | --- | --- | --- | --- | --- | --- |
| O=C(CCl)NC[C@H]1CN(c2cc(F)c3c(c2)OC[C@@H]2CCCN32)C(=O)O1 | 2 µg/mL (≈ 5.21 µM) | 2 µg/mL (≈ 5.21 µM) | 1 µg/mL (≈ 2.61 µM) | 1 µg/mL (≈ 2.61 µM) | 2 µg/mL (≈ 5.21 µM) | – | – | – | – |
| C/N=C(\S)NC[C@H]1CN(c2cc(F)c3c(c2)OC[C@@H]2CCCN32)C(=O)O1 | – | 4 µg/mL (≈ 10.5 µM) | 2 µg/mL (≈ 5.26 µM) | 4 µg/mL (≈ 10.5 µM) | 2 µg/mL (≈ 5.26 µM) | 4 µg/mL (≈ 10.5 µM) | 4 µg/mL (≈ 10.5 µM) | – | – |
| C=CC(=O)NC[C@H]1CN(c2cc(F)c3c(c2)OC[C@@H]2CCCN32)C(=O)O1 | – | 4 µg/mL (≈ 11.1 µM) | 4 µg/mL (≈ 11.1 µM) | 4 µg/mL (≈ 11.1 µM) | 4 µg/mL (≈ 11.1 µM) | 4 µg/mL (≈ 11.1 µM) | 4 µg/mL (≈ 11.1 µM) | 30 mg/kg | – |
| O=CNC[C@H]1CN(c2ccc3c(c2)OC[C@@H]2CCCN32)C(=O)O1 | – | 16 µg/mL (≈ 50.4 µM) | 4 µg/mL (≈ 12.6 µM) | 8 µg/mL (≈ 25.2 µM) | 16 µg/mL (≈ 50.4 µM) | – | 16 µg/mL (≈ 50.4 µM) | – | – |
| CC(=O)NC[C@H]1CN(c2ccc3c(c2)OC[C@@H]2CCCN32)C(=O)O1 | – | 16 µg/mL (≈ 48.3 µM) | 4 µg/mL (≈ 12.1 µM) | 8 µg/mL (≈ 24.1 µM) | 16 µg/mL (≈ 48.3 µM) | 4 µg/mL (≈ 12.1 µM) | 16 µg/mL (≈ 48.3 µM) | – | – |
| CC(C)C(=O)NC[C@H]1CN(c2cc(F)c3c(c2)OC[C@@H]2CCCN32)C(=O)O1 | – | 16 µg/mL (≈ 42.4 µM) | 8 µg/mL (≈ 21.2 µM) | 8 µg/mL (≈ 21.2 µM) | 16 µg/mL (≈ 42.4 µM) | 8 µg/mL (≈ 21.2 µM) | 16 µg/mL (≈ 42.4 µM) | – | – |
| CCC(=O)NC[C@H]1CN(c2cc(F)c3c(c2)OC[C@@H]2CCCN32)C(=O)O1 | – | 8 µg/mL (≈ 22 µM) | 2 µg/mL (≈ 5.5 µM) | 4 µg/mL (≈ 11 µM) | 4 µg/mL (≈ 11 µM) | 4 µg/mL (≈ 11 µM) | 8 µg/mL (≈ 22 µM) | 16 mg/kg | – |
| CCCCC(=O)NC[C@H]1CN(c2cc(F)c3c(c2)OC[C@@H]2CCCN32)C(=O)O1 | – | 32 µg/mL (≈ 81.7 µM) | 8 µg/mL (≈ 20.4 µM) | 16 µg/mL (≈ 40.9 µM) | 16 µg/mL (≈ 40.9 µM) | 16 µg/mL (≈ 40.9 µM) | 16 µg/mL (≈ 40.9 µM) | – | – |
| CCOC(=O)NC[C@H]1CN(c2cc(F)c3c(c2)OC[C@@H]2CCCN32)C(=O)O1 | – | 8 µg/mL (≈ 21.1 µM) | 8 µg/mL (≈ 21.1 µM) | 8 µg/mL (≈ 21.1 µM) | 8 µg/mL (≈ 21.1 µM) | 8 µg/mL (≈ 21.1 µM) | 8 µg/mL (≈ 21.1 µM) | – | – |
| CC/C(S)=N\C[C@H]1CN(c2cc(F)c3c(c2)OC[C@@H]2CCCN32)C(=O)O1 | – | 0.5 µg/mL (≈ 1.32 µM) | 0.5 µg/mL (≈ 1.32 µM) | 1 µg/mL (≈ 2.64 µM) | 0.5 µg/mL (≈ 1.32 µM) | 0.5 µg/mL (≈ 1.32 µM) | 0.5 µg/mL (≈ 1.32 µM) | 30 mg/kg | – |
| COC(=O)NC[C@H]1CN(c2cc(F)c3c(c2)OC[C@@H]2CCCN32)C(=O)O1 | – | 2 µg/mL (≈ 5.47 µM) | 2 µg/mL (≈ 5.47 µM) | 2 µg/mL (≈ 5.47 µM) | 2 µg/mL (≈ 5.47 µM) | 2 µg/mL (≈ 5.47 µM) | 2 µg/mL (≈ 5.47 µM) | 3.3 mg/kg | – |
| CCCCO/C(S)=N\C[C@H]1CN(c2cc(F)c3c(c2)OC[C@@H]2CCCN32)C(=O)O1 | > 32 µg/mL | > 32 µg/mL | > 32 µg/mL | > 32 µg/mL | > 32 µg/mL | > 32 µg/mL | – | – | – |
| O=C1O[C@@H](C/N=C(/S)N2CCOCC2)CN1c1cc(F)c2c(c1)OC[C@@H]1CCCN21 | – | 16 µg/mL (≈ 36.7 µM) | 16 µg/mL (≈ 36.7 µM) | 16 µg/mL (≈ 36.7 µM) | 16 µg/mL (≈ 36.7 µM) | 16 µg/mL (≈ 36.7 µM) | 16 µg/mL (≈ 36.7 µM) | – | – |
| CCO/C(S)=N\C[C@H]1CN(c2cc(F)c3c(c2)OC[C@@H]2CCCN32)C(=O)O1 | 2 µg/mL (≈ 5.06 µM) | 2 µg/mL (≈ 5.06 µM) | 1 µg/mL (≈ 2.53 µM) | 2 µg/mL (≈ 5.06 µM) | 2 µg/mL (≈ 5.06 µM) | 2 µg/mL (≈ 5.06 µM) | – | – | – |
| CCCCCC(=O)NC[C@H]1CN(c2cc(F)c3c(c2)OC[C@@H]2CCCN32)C(=O)O1 | – | 32 µg/mL (≈ 78.9 µM) | 16 µg/mL (≈ 39.5 µM) | 32 µg/mL (≈ 78.9 µM) | 32 µg/mL (≈ 78.9 µM) | 32 µg/mL (≈ 78.9 µM) | 32 µg/mL (≈ 78.9 µM) | – | – |
| CO/C(S)=N\C[C@H]1CN(c2cc(F)c3c(c2)OC[C@@H]2CCCN32)C(=O)O1 | 0.5 µg/mL (≈ 1.31 µM) | 0.5 µg/mL (≈ 1.31 µM) | 0.5 µg/mL (≈ 1.31 µM) | 1 µg/mL (≈ 2.62 µM) | 0.5 µg/mL (≈ 1.31 µM) | 1 µg/mL (≈ 2.62 µM) | – | – | 4.85 mg/kg |
| N=C(S)NC[C@H]1CN(c2cc(F)c3c(c2)OC[C@@H]2CCCN32)C(=O)O1 | – | 1 µg/mL (≈ 2.73 µM) | 0.5 µg/mL (≈ 1.36 µM) | 0.5 µg/mL (≈ 1.36 µM) | 1 µg/mL (≈ 2.73 µM) | 0.5 µg/mL (≈ 1.36 µM) | 1 µg/mL (≈ 2.73 µM) | – | – |
| CCCC(=O)NC[C@H]1CN(c2cc(F)c3c(c2)OC[C@@H]2CCCN32)C(=O)O1 | – | 4 µg/mL (≈ 10.6 µM) | 4 µg/mL (≈ 10.6 µM) | 4 µg/mL (≈ 10.6 µM) | 4 µg/mL (≈ 10.6 µM) | 4 µg/mL (≈ 10.6 µM) | 4 µg/mL (≈ 10.6 µM) | – | – |
